Activity calls are given as the source filed them. The calls are words filed in the database; no cut-off is given here.
Tests used:
L02 [1] = test: Hepatoprotective activity against D-galactosamine-induced cell toxicity in human HL-7702 cells assessed as cell survival at 10 uM incubated for 1 hr prior to D-galactosamine-challenge measured after 24 hrs by MTT assay relative to normal cells; type: functional; settings: read-out: Survival
How it was run: (§1)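 HL-7702 cells (2 × 10^4 per well) precultured 24 h at 37 °C, 5% CO2 in RPMI 1640 with 10% fetal calf serum, penicillin and streptomycin. Test compound (10 μM) added in fresh medium for 1 h, then 25 mM D-galactosamine for 24 h. MTT 0.5 mg/mL 4 h, formazan in DMSO, OD 492 nm. Survival as % of normal; means ± SD, n = 3; bicyclol 10 μM as positive control.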

[2] = Hepatoprotective activity in human HL-7702 cells assessed as inhibition of D-galactosamine-induced cell toxicity incubated for 1 hr prior to D-galactosamine-challenge measured after 24 hrs by MTT assay relative to control; type: functional, L02
Neuron = test: Neuroprotective activity against MPP+-induced neuronal cell injury in neurons (unknown origin); type: functional, cell-based
L02 [3] = test: Hepatoprotective activity against D-galactosamine-induced cell toxicity in human HL-7702 cells assessed as cell survival incubated for 1 hr prior to D-galactosamine-challenge measured after 24 hrs by MTT assay relative to normal cells; type: functional; design: concentration or dose not given beside the values; how it was run: as §1
A2780 = test: Cytotoxicity against human A2780 cells by MTT assay; type: cell-based
A549 = test: Cytotoxicity against human A549 cells by MTT assay; type: cell-based
[4] = Cytotoxicity against human BGC823 cells by MTT assay; type: cell-based; settings: BGC-823
[5] = Cytotoxicity against human Bel7402 cells by MTT assay; type: cell-based; settings: Bel-7402
[6] = Cytotoxicity against human HCT8 cells by MTT assay; type: cell-based; settings: HCT-8

SMILES | viability at 10 µM (L02 [1]) [%] | inhibition (INH) [2] [%] | Activity (Neuron) | Survival (L02 [3]) [%] | IC50 (A2780) [µM] | IC50 (A549) [µM] | IC50 [4] [µM] | IC50 [5] [µM] | IC50 [6] [µM]
COC(=O)c1cc(OC)c2c(c1-c1c(CO)cc(OC)c3c1OCO3)OCO2 [BICYCLOL] | 76 | 42.5 | – | – | – | – | – | – | –
C=C1CC[C@@H]2[C@H]([C@@H]3[C@H]1CC[C@]3(C)O)[C@@]2(C)C/C=C/C(C)(C)O | – | 27 | inactive | 70 | > 10 | > 10 | > 10 | > 10 | > 10
C=C1CC[C@@H]2[C@H]([C@@H]3[C@H]1CC[C@]3(C)O)[C@@]2(C)[C@@H]1C(=O)C(C)=C[C@H]1O | – | – | inactive | – | > 10 | > 10 | > 10 | > 10 | > 10
C=C1CC[C@@H]2[C@H]([C@@H]3[C@H]1CC[C@]3(C)O)[C@@]2(C)C(/C=C/C(C)(C)O)OC (stereo not given in full) | – | – | inactive | – | > 10 | > 10 | > 10 | > 10 | > 10
C=C1CC[C@@H]2[C@H]([C@@H]3[C@H]1CC[C@]3(C)O)[C@@]2(C)C[C@@H]1C=C(C)C(=O)O1 | – | 33.6 | inactive | 73 | > 10 | > 10 | > 10 | > 10 | > 10
C=C1CC[C@@H]2[C@H]([C@H]3[C@H](C)CC[C@@H]13)[C@@]2(C)C[C@H](O)/C=C(/C)CO | – | 36.3 | inactive | 73 | > 10 | > 10 | > 10 | > 10 | > 10
C=C1CC[C@@H]2[C@H]([C@@H]3[C@H]1CC[C@]3(C)O)[C@@]2(C)C[C@H]1C=C(C)C(=O)O1 | – | 24.3 | inactive | 68 | > 10 | > 10 | > 10 | > 10 | > 10
C=C1CC[C@@H]2[C@H]([C@@H]3[C@H]1CC[C@]3(C)O)[C@@]2(C)/C=C/C=C(\C)C=O | – | 69.6 | inactive | 88 | > 10 | > 10 | > 10 | > 10 | > 10
C=C1CC[C@@H]2[C@H]([C@@H]3[C@H]1CC[C@]3(C)O)[C@@]2(C)/C=C/C=C(/C)CO | – | 26.1 | inactive | 69 | > 10 | > 10 | > 10 | > 10 | > 10
C=C1CC[C@@H]2[C@H]([C@@H]3[C@H]1CC[C@]3(C)O)[C@@]2(C)CC/C=C(/C)CO | – | 33.6 | inactive | 73 | > 10 | > 10 | > 10 | > 10 | > 10

Reference: ChEMBL document CHEMBL3085744, “Hepatoprotective prenylaromadendrane-type diterpenes from the gum resin of Boswellia carterii” (J Nat Prod, 2013)
